# Measured values reported in PubChem BioAssay AID651952 (The Scripps Research Institute Molecular Screening Center, 2012).
# Screen size: about 2,400 compounds; about 940 (39%) were called active. These entries were drawn from the full list. Values without a mark were called inactive.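 How the source made its calls: active means inhibition above the plate's mean compound inhibition plus 3 SD, computed per plate (cut at about 22% in these data); inactive means the rest.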
# Test: inhibition of ATP-evoked calcium response in CHO-Ga16 cells, counter-screen for TAAR1 agonist project, cell-based, fluorescence (AID 651952);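 further: 0% = EC80 ATP with DMSO and 100% = DMSO wells without ATP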
# Conditions: CHO-Ga16 ATP-induced calcium, Fluo-8 fluorescence; at 3 µM; hits give high values
# Outline: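 Test system: Gα16-expressing CHO parent cells / Schedule: 17–24 h seeding, dye 75 min 37 °C, 30 min RT / Detection: Fluo-8 calcium fluorescence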
row,SMILES,inhibition
1,O=C(N[C@H](C(=O)N1CCC[C@H]1C(=O)NCCc1ccccc1Cl)c1ccccc1)c1ccccc1,12.2%
2,COc1ccc2c(c1)OC(O)(C(F)(F)C(F)F)CC2=O (configuration not stated),17.6%
3,COc1ccc(C(=O)CN2C(=O)NC(C)(c3ccc(C)cc3)C2=O)cc1OC (configuration not stated),12.3%
4,CCOc1ccc(Br)cc1CSC(=N)N,27.7% (active)
5,c1ccc2c(c1)OCC(CNc1ncnc3nc[nH]c13)O2 (configuration not stated),103% (active)
6,CCCC1CCC(=NNC(=S)NCCc2ccccc2)CC1 (configuration not stated),13.2%
7,COc1ccc(C(N)c2csc(NC(=O)Nc3cccc(C(F)(F)F)c3)n2)cc1 (configuration not stated),41.8% (active)
8,CCC(c1nnnn1Cc1ccco1)N(CCc1ccccc1)Cc1cc2ccc(OC)cc2[nH]c1=O (configuration not stated),15.3%
9,COCCCn1c(Cc2csc(Nc3cccc(Cl)c3)n2)nnc1SCC(=O)OC1CCCCC1,6.89%
10,Cc1cc2nc3c(=O)[nH]c(=O)nc-3n(C[C@H](O)[C@H](O)[C@H](O)CO)c2cc1C,60.5% (active)
11,O=C1CCCN2N=C(SCC(=O)Nc3ccc(Br)cc3)SC2=N1,20%
12,Cc1ccc(Cl)cc1N1CCN(C(=O)c2cccc3c(=O)c(C)c(-c4ccccc4)oc23)CC1,69.8% (active)
13,CCN(CC)c1ccc2oc(=O)c(C)nc2c1,37.7% (active)
14,c1ccc(Nc2nc(N3CCOCC3)c3ccccc3n2)cc1,28.7% (active)
15,CCc1ccccc1S(=O)(=O)Cc1ccc(C(=O)NCCc2ccccc2)o1,8.92%
16,CCCCCC(=O)NC(=S)NNC(=O)c1ccc([N+](=O)[O-])cc1,51.5% (active)
17,CCC(C(=O)Nc1ccc(C(C)C)cc1)c1ccccc1 (configuration not stated),68% (active)
18,Cc1ccccc1-c1nc(CS(=O)(=O)CC(=O)N2CCc3ccccc3C2)c(C)o1,18.3%
19,CSc1nc(N)c(C#N)c(-c2ccccc2Cl)c1C#N,23.4% (active)
20,O=C(COC(=O)Cc1ccccc1F)NCCc1ccccc1,5.44%
21,O=C(Nc1ccc(F)cc1)Nc1nnc([C@H]2C[C@H](O)[C@@H](CO)O2)s1,2.16%
22,O=C(/C=C/[C@H]1O[C@@H](n2cnc3c(NC(=O)c4ccccc4)ncnc32)[C@H](O)[C@@H]1O)NCc1ccccc1,7.32%
